The text below walks through data of ChEMBL document CHEMBL1144120, “In vitro evaluation of antifungal properties of phenylpropanoids and related compounds acting against dermatophytes” (1999).

≈ marks a conversion by molar mass, not a printed value. Calls of active or inactive are those of the source.

Assay [1] has as its system Epidermophyton floccosum. The experiment in a line: Antifungal activity against Epidermophyton floccosum C 114 up to 50 ug/mL by agar dilution method. It counts as functional, organism-based. In a few lines: (§1)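 Dermatophytes were tested by agar dilution on Sabouraud chloramphenicol agar in 96-well plates. DMSO stock solutions were serially two-fold diluted into the medium to give final concentrations of 0.10–50 µg/mL, with DMSO not exceeding 2%. Each well received 5 µL of spore suspension.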
Background: Agar dilution tests growth on a series of plates holding different concentrations.

For assay [2], the system named is Aspergillus niger. Put plainly: Antifungal activity against Aspergillus niger ATCC 9029 by agar dilution method. The class given is functional, organism-based. In a few lines:
(§2)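 Sabouraud chloramphenicol agar dilution in 96-well plates. Strains were grown on Sabouraud chloramphenicol agar slants for 48 h at 30 °C and suspended in sterile distilled water, adjusted to 10^6 viable cells/mL. DMSO stocks were serially two-fold diluted into the agar to give 0.10–50 µg/mL, with DMSO ≤2% final. 5 µL inoculum per well; incubated 24, 48 or 72 h at 30 °C per control growth; MIC recorded.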

Assay [3] has as its system Candida albicans. Put plainly: Antifungal activity against Candida albicans ATCC 10231 by agar dilution method. It counts as functional, organism-based. Put shortly: as §2
Assay [4] concerns Nannizzia gypsea. The experiment in a line: Antifungal activity against Microsporum gypseum C 115 by agar dilution method. The class given is functional. Put shortly:
as §1

The subject of assay [5] is Trichophyton mentagrophytes. The experiment in a line: Antifungal activity against Trichophyton mentagrophytes ATCC 9972 up to 50 ug/mL by agar dilution method. The class given is functional, organism-based. Put shortly:
as §1

Assay [6] deals with Trichophyton rubrum. The experiment in a line: Antifungal activity against Trichophyton rubrum C 113 by agar dilution method. The class given is functional. In a few lines: as §1
In assay [7] the test system is Epidermophyton floccosum. Put plainly: Antifungal activity against Epidermophyton floccosum C 114 by agar dilution method. The class given is functional. Put shortly:
as §1

In assay [8] the test system is Trichophyton mentagrophytes. Put plainly: Antifungal activity against Trichophyton mentagrophytes ATCC by agar dilution method. The class given is functional. In a few lines:
as §1

Assay [9] has as its system Aspergillus fumigatus. The experiment in a line: Antifungal activity against Aspergillus fumigatus ATCC 26934 by agar dilution method. It counts as functional, organism-based. Put shortly:
as §2

For assay [10], the system named is Microsporum canis. The experiment in a line: Antifungal activity against Microsporum canis C 112 by agar dilution method. The class given is functional. In a few lines:
as §1

The subject of assay [11] is Cryptococcus neoformans. The experiment in a line: Antifungal activity against Cryptococcus neoformans ATCC 32264 by agar dilution method. The class given is functional, organism-based. Put shortly: as §2
Assay [12] deals with Trichophyton rubrum. The experiment in a line: Antifungal activity against Trichophyton rubrum C 113 up to 50 ug/mL by agar dilution method. It counts as functional, organism-based. In a few lines:
as §1

Assay [13] has as its system Nannizzia gypsea. The experiment in a line: Antifungal activity against Microsporum gypseum C 115 up to 50 ug/mL by agar dilution method. The class given is functional, organism-based. Put shortly: as §1
The subject of assay [14] is Aspergillus flavus. Put plainly: Antifungal activity against Aspergillus flavus ATCC 9170 by agar dilution method. The class given is functional, organism-based. Put shortly:
as §2

In assay [15] the test system is Saccharomyces cerevisiae. The experiment in a line: Antifungal activity against Saccharomyces cerevisiae ATCC 9763 by agar dilution method. It counts as functional, organism-based. In a few lines: as §2
The test system of assay [16] is Microsporum canis. Put plainly: Antifungal activity against Microsporum canis C 112 up to 50 ug/mL by agar dilution method. It counts as functional, organism-based. In a few lines: as §1

For the compound `C/C=C\c1ccc(O)c(OC)c1` [ISOEUGENOL], the result in assay [1], in assay [2], in assay [3], in [5], in assay [9] and in assay [11] was inactive. Also, the outcome in [12], in assay [13], in [14], in assay [15] and in [16] was inactive. In addition, the MIC in [4], in assay [6], in assay [7], in assay [8] and in assay [10] was over 50 µg/mL throughout.
Take `CCC(=O)c1ccc(OC)cc1`: the outcome in assay [1], in assay [2], in [3], in assay [5], in assay [9] and in assay [11] was inactive. In addition, the result in assay [12], in assay [13], in assay [14], in assay [15] and in [16] was inactive. Besides, the MIC in assay [4], in [6], in [7], in assay [8] and in assay [10] was over 50 µg/mL each time.
Turning to `CCC(=O)c1ccc2c(c1)OCO2`, the result in [1], in [2], in assay [3], in [5], in assay [9] and in [11] was inactive. For the same compound, the outcome in assay [12], in assay [13], in [14], in assay [15] and in assay [16] was inactive. The MIC is over 50 µg/mL in assay [4]; over 50 µg/mL in assay [6]; 40 µg/mL (≈ 224 µM) in assay [7]; over 50 µg/mL in assay [8]; over 50 µg/mL in assay [10].
As to `COc1ccc(C(=O)C(C)C)cc1OC`, the outcome in [1], in assay [2], in assay [3], in assay [5], in assay [9] and in assay [11] was inactive. The outcome in assay [12], in assay [13], in assay [14], in [15] and in assay [16] was inactive. The MIC in [4] was over 50 µg/mL; in assay [6], 50 µg/mL (≈ 240 µM); in assay [7], 50 µg/mL (≈ 240 µM); in assay [8], over 50 µg/mL; in [10] it was over 50 µg/mL.
In the case of `CCC(=O)c1cc(OC)c(OC)c(OC)c1`, the result in assay [1], in assay [2], in assay [3], in [5], in [9] and in assay [11] was inactive. Also, the outcome in assay [12], in assay [13], in [14], in assay [15] and in [16] was inactive. In addition, the MIC in assay [4], in assay [6], in assay [7], in [8] and in [10] was over 50 µg/mL each time.
With `C=CCc1ccc(OC)c(OC)c1` [METHYLEUGENOL], the result in assay [1], in assay [2], in assay [3], in assay [5], in assay [9] and in [11] was inactive. In addition, the outcome in assay [12], in assay [13], in assay [14], in [15] and in assay [16] was inactive. For the same compound, the MIC in assay [4], in assay [6], in assay [7], in assay [8] and in [10] was over 50 µg/mL each time.
For the compound `CCC(=O)c1ccc(OC)c(OC)c1`, the outcome in assay [1], in assay [2], in assay [3], in [5], in assay [9] and in [11] was inactive. The outcome in assay [12], in assay [13], in assay [14], in [15] and in [16] was inactive. For the same compound, the MIC in assay [4] was over 50 µg/mL; in assay [6] it was over 50 µg/mL; in assay [7] it was 50 µg/mL (≈ 257 µM); in assay [8], over 50 µg/mL; in assay [10], over 50 µg/mL.
Turning to `CCC(O)c1cc(OC)c(OC)c(OC)c1` (configuration not stated), the result in assay [1], in [2], in [3], in [5], in assay [9] and in assay [11] was inactive. In addition, the outcome in assay [12], in [13], in assay [14], in assay [15] and in assay [16] was inactive. For the same compound, the MIC is over 50 µg/mL in assay [4]; over 50 µg/mL in assay [6]; 50 µg/mL (≈ 221 µM) in [7]; over 50 µg/mL in assay [8]; 50 µg/mL (≈ 221 µM) in assay [10].
Take `C=CCc1ccc(O)c(OC)c1` [EUGENOL]: the result in assay [1], in [2], in assay [3], in assay [5], in [9] and in assay [11] was inactive. Moreover, the result in [12], in assay [13], in [14], in assay [15] and in assay [16] was inactive. The minimal inhibitory concentration (MIC) in assay [4], in assay [6], in assay [7], in assay [8] and in assay [10] was over 50 µg/mL in each case.
Take `C=CCc1cc(OC)c(OC)c(OC)c1`: the outcome in [1], in assay [2], in assay [3], in assay [5], in assay [9] and in assay [11] was inactive. In addition, the outcome in assay [12], in [13], in [14], in assay [15] and in assay [16] was inactive. In addition, the MIC in assay [4], in assay [6], in assay [7], in [8] and in assay [10] was over 50 µg/mL in each case.
Take `COc1ccc(C(O)C(C)C)cc1OC` (configuration not stated): the outcome in assay [1], in [2], in assay [3], in assay [5], in [9] and in [11] was inactive. Moreover, the result in assay [12], in assay [13], in [14], in assay [15] and in assay [16] was inactive. Also, the minimum inhibitory concentration (MIC) in assay [4], in [6], in assay [7], in assay [8] and in [10] was over 50 µg/mL each time.
Regarding `CCC(O)c1ccc(OC)c(OC)c1` (configuration not stated), the outcome in assay [1], in assay [2], in [3], in [5], in assay [9] and in assay [11] was inactive. The outcome in [12], in [13], in [14], in assay [15] and in [16] was inactive. For the same compound, the MIC was over 50 µg/mL in assay [4]; over 50 µg/mL in [6]; 50 µg/mL (≈ 255 µM) in assay [7]; over 50 µg/mL in assay [8]; over 50 µg/mL in assay [10].

In general, MIC refers to the smallest concentration in the dilution series that meets the test's criterion for growth inhibition. A low value points to inhibition by little substance.
